Results reported in ChEMBL document CHEMBL1128433, “Novel 1,2-dithiins: synthesis, molecular modeling studies, and antifungal activity” (1995).
In brackets after ≈: the same amount, converted by molar mass.

Key:
Format in all cases: functional
Aspergillus fumigatus [1] = test: Antifungal activity against aspergillus fumigatus
How it was run: (§1)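 A. fumigatus grown on SAB agar 3–4 d at 35 °C; conidia used as inoculum at final 1 × 10^3 cfu/mL. Broth microdilution in SAB broth, 2-fold serial dilutions of compound dissolved in ethanol or DMSO. Incubated 48 h at 35 °C. MIC read by eye as the lowest concentration with no visible growth. Amphotericin B reference.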

Candida albicans [2] = test: Antifungal activity against candida albicans B-311
How it was run: (§2)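 Candida grown 24 h at 35 °C on YM agar, then 6 h at 35 °C with rotation in GYB broth (2% glucose, 1% yeast extract). Final inoculum 2 × 10^3 cfu/mL. 96-well SAB broth microdilution, 2-fold series from ethanol or DMSO solutions. 24 h at 35 °C; MIC = lowest concentration without visible growth. Amphotericin B reference.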

Candida tropicalis = test: Antifungal activity against candida tropicalis 1525; how it was run: as §2
Candida parapsilosis = test: Antifungal activity against candida parapsilosis CP18; settings: Lodderomyces parapsilosis; how it was run: as §2
Cryptococcus neoformans [3] = test: Antifungal activity against cryptococcus neoformans
How it was run: (§3)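 C. neoformans grown on YM agar 48 h at 35 °C, then 6 h in GYB broth at 35 °C with rotation. Final inoculum 2 × 10^4 cfu/mL. SAB broth microdilution with 2-fold serial dilutions (compound in ethanol or DMSO). Incubated 48 h at 35 °C; MIC read visually as the lowest concentration with no growth. Amphotericin B reference.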

Candida albicans [4] = test: Antifungal activity against candida albicans A-26; how it was run: as §2
Trichophyton rubrum = test: Antifungal activity against Trichophyton rubrum ATCC 18762
How it was run: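 T. rubrum grown on SAB agar 5–7 d at 25 °C; conidia as inoculum, final 1 × 10^4 cfu/mL. Compounds in ethanol or DMSO, 2-fold serial dilutions in SAB broth in 96-well plates. Incubated 7 d at 25 °C. MIC taken as the lowest concentration with no visible growth versus the growth-control wells. Amphotericin B was the reference.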

Cryptococcus neoformans [5] = test: Antifungal activity against cryptococcus neoformans MI-106; how it was run: as §3
Pichia kudriavzevii = test: Antifungal activity against candida krusei GK7831; how it was run: as §2
Candida albicans [6] = test: Antifungal activity against candida albicans; how it was run: as §2
Aspergillus fumigatus [7] = test: Antifungal activity against aspergillus fumigatus WM-1; how it was run: as §1

SMILES	MIC (Aspergillus fumigatus [1])	MIC (Cryptococcus neoformans [3])	MIC (Candida albicans [6])	other results
OCC1=CC=C(/C=N/O)SS1	1.6 µg/mL (≈ 8.45 µM)	1.6 µg/mL (≈ 8.45 µM)	1.6 µg/mL (≈ 8.45 µM)	MIC (Candida albicans [2]): 1.6 µg/mL (≈ 8.45 µM); MIC (Candida tropicalis): 6.3 µg/mL (≈ 33.3 µM); MIC (Candida parapsilosis): 3.1 µg/mL (≈ 16.4 µM); MIC (Candida albicans [4]): 1.6 µg/mL (≈ 8.45 µM); MIC (Trichophyton rubrum): 0.8 µg/mL (≈ 4.23 µM); MIC (Cryptococcus neoformans [5]): 1.6 µg/mL (≈ 8.45 µM); MIC (Pichia kudriavzevii): 6.3 µg/mL (≈ 33.3 µM); MIC (Aspergillus fumigatus [7]): 1.6 µg/mL (≈ 8.45 µM)
O=c1ccc(=O)n(CC2=CC=C(CO)SS2)[nH]1	> 100 µg/mL	> 100 µg/mL	> 100 µg/mL	–
OCC1=CC=C(COCC(O)CO)SS1 (stereo unspecified)	> 100 µg/mL	> 100 µg/mL	> 100 µg/mL	–
O=C(OCC1=CC=C(COC(=O)c2ccccc2)SS1)c1ccccc1	> 100 µg/mL	> 100 µg/mL	> 100 µg/mL	–
OCC1=CC=C(COc2ccccc2C(F)(F)F)SS1	50 µg/mL (≈ 156 µM)	6.3 µg/mL (≈ 19.7 µM)	25 µg/mL (≈ 78 µM)	–
COC(=O)c1ccc(OCC2=CC=C(CO)SS2)cc1	12.5 µg/mL (≈ 40.3 µM)	3.1 µg/mL (≈ 9.99 µM)	3.1 µg/mL (≈ 9.99 µM)	–
OCC1=CC=C(COc2cc(C(F)(F)F)ccc2Cl)SS1	6.3 µg/mL (≈ 17.8 µM)	1.6 µg/mL (≈ 4.51 µM)	1.6 µg/mL (≈ 4.51 µM)	–
CCC(=O)OCC1=CC=C(COC(=O)CC)SS1	3.1 µg/mL (≈ 10.7 µM)	6.3 µg/mL (≈ 21.8 µM)	12.5 µg/mL (≈ 43.3 µM)	–
OCC1=CC=C(COc2cccc(O)c2)SS1	> 100 µg/mL	100 µg/mL (≈ 373 µM)	50 µg/mL (≈ 186 µM)	–
CCOC(=O)/C=C/C1=CC=C(CO)SS1	25 µg/mL (≈ 102 µM)	6.3 µg/mL (≈ 25.8 µM)	12.5 µg/mL (≈ 51.2 µM)	–
[N-]=[N+]=NCC1=CC=C(CCl)SS1	50 µg/mL (≈ 228 µM)	6.3 µg/mL (≈ 28.7 µM)	25 µg/mL (≈ 114 µM)	–
OCC1=CC=C(COc2ccccc2)SS1	25 µg/mL (≈ 99.1 µM)	12.5 µg/mL (≈ 49.5 µM)	25 µg/mL (≈ 99.1 µM)	–
CC(=O)NCC1=CC=C(CO)SS1	> 100 µg/mL	100 µg/mL (≈ 460 µM)	> 100 µg/mL	–
Cc1ccc(S(=O)(=O)NC(=O)OCC2=CC=C(CO)SS2)cc1	100 µg/mL (≈ 268 µM)	50 µg/mL (≈ 134 µM)	100 µg/mL (≈ 268 µM)	–
CC(=O)OCC1=CC=C(CO)SS1	0.4 µg/mL (≈ 1.83 µM)	0.2 µg/mL (≈ 0.916 µM)	3.1 µg/mL (≈ 14.2 µM)	MIC (Candida tropicalis): 1.25 µg/mL (≈ 5.73 µM); MIC (Candida parapsilosis): 1.25 µg/mL (≈ 5.73 µM); MIC (Trichophyton rubrum): 0.31 µg/mL (≈ 1.42 µM); MIC (Pichia kudriavzevii): 1.25 µg/mL (≈ 5.73 µM)
O=C(Nc1ccccc1O)OCC1=CC=C(CO)SS1	50 µg/mL (≈ 161 µM)	50 µg/mL (≈ 161 µM)	100 µg/mL (≈ 321 µM)	–
OCC1=CC=C(COc2ccccc2F)SS1	3.1 µg/mL (≈ 11.5 µM)	1.6 µg/mL (≈ 5.92 µM)	3.1 µg/mL (≈ 11.5 µM)	–
N#C/C=C/C1=CC=C(CO)SS1	6.3 µg/mL (≈ 31.9 µM)	3.1 µg/mL (≈ 15.7 µM)	12.5 µg/mL (≈ 63.4 µM)	–
COC(=O)c1ccccc1OCC1=CC=C(CO)SS1	12.5 µg/mL (≈ 40.3 µM)	6.3 µg/mL (≈ 20.3 µM)	6.3 µg/mL (≈ 20.3 µM)	–

SMILES	MIC (Aspergillus fumigatus [1])	MIC (Cryptococcus neoformans [3])	MIC (Candida albicans [6])	other results
COC(=O)/C=C/C1=CC=C(CO)SS1	6.3 µg/mL (≈ 27.4 µM)	6.3 µg/mL (≈ 27.4 µM)	6.3 µg/mL (≈ 27.4 µM)	–
OCC1=CC=C(COc2ccc(-n3ccnc3)cc2)SS1	100 µg/mL (≈ 314 µM)	100 µg/mL (≈ 314 µM)	12.5 µg/mL (≈ 39.3 µM)	–
O=c1ccccn1CC1=CC=C(CO)SS1	> 100 µg/mL	12.5 µg/mL (≈ 49.3 µM)	> 100 µg/mL	–
O=c1ccc([N+](=O)[O-])cn1CC1=CC=C(CO)SS1	> 100 µg/mL	100 µg/mL (≈ 335 µM)	> 100 µg/mL	–
O=C(NCC1=CC=C(CO)SS1)Nc1ccccc1O	> 100 µg/mL	> 100 µg/mL	> 100 µg/mL	–
N#CC1=CC=C(CO)SS1	1.6 µg/mL (≈ 9.34 µM)	0.8 µg/mL (≈ 4.67 µM)	0.8 µg/mL (≈ 4.67 µM)	–
O=C(OCC1=CC=C(CO)SS1)c1ccncc1	1.6 µg/mL (≈ 5.69 µM)	–	3.1 µg/mL (≈ 11 µM)	–
CN(C)c1cccc(OCC2=CC=C(CO)SS2)c1	100 µg/mL (≈ 338 µM)	50 µg/mL (≈ 169 µM)	> 50 µg/mL	–
OCC1=CC=C(COc2cccnc2)SS1	3.1 µg/mL (≈ 12.2 µM)	1.6 µg/mL (≈ 6.32 µM)	3.1 µg/mL (≈ 12.2 µM)	–
OCC1=CC=C(COc2ccccn2)SS1	3.1 µg/mL (≈ 12.2 µM)	3.1 µg/mL (≈ 12.2 µM)	3.1 µg/mL (≈ 12.2 µM)	–
CC(=O)OCC1=CC=C(COC(C)=O)SS1	0.63 µg/mL (≈ 2.42 µM)	0.63 µg/mL (≈ 2.42 µM)	1.25 µg/mL (≈ 4.8 µM)	–
O=C(OCC1=CC=C(COC(=O)c2cccnc2)SS1)c1cccnc1	2 µg/mL (≈ 5.18 µM)	–	2 µg/mL (≈ 5.18 µM)	–
O=C(OCC1=CC=C(CO)SS1)c1ccccc1	3.1 µg/mL (≈ 11.1 µM)	3.1 µg/mL (≈ 11.1 µM)	6.3 µg/mL (≈ 22.5 µM)	–
O=C(OCC1=CC=C(CO)SS1)C1CC1	0.4 µg/mL (≈ 1.64 µM)	1.6 µg/mL (≈ 6.55 µM)	3.1 µg/mL (≈ 12.7 µM)	MIC (Candida tropicalis): 1.25 µg/mL (≈ 5.12 µM); MIC (Candida parapsilosis): 2.5 µg/mL (≈ 10.2 µM); MIC (Trichophyton rubrum): 0.31 µg/mL (≈ 1.27 µM); MIC (Pichia kudriavzevii): 1.25 µg/mL (≈ 5.12 µM)
CO/N=C/C1=CC=C(/C=N/OC)SS1	6.3 µg/mL (≈ 27.4 µM)	1.6 µg/mL (≈ 6.95 µM)	0.8 µg/mL (≈ 3.47 µM)	–
O=CC1=CC=C(C=O)SS1	6.3 µg/mL (≈ 36.6 µM)	1.6 µg/mL (≈ 9.29 µM)	1.6 µg/mL (≈ 9.29 µM)	–
[N-]=[N+]=NCC1=CC=C(CO)SS1	0.25 µg/mL (≈ 1.24 µM)	0.25 µg/mL (≈ 1.24 µM)	0.25 µg/mL (≈ 1.24 µM)	–
C#Cc1cccc(OCC2=CC=C(CO)SS2)c1	6.3 µg/mL (≈ 22.8 µM)	1.6 µg/mL (≈ 5.79 µM)	1.6 µg/mL (≈ 5.79 µM)	–
O=C(OCC1=CC=C(COC(=O)C2CC2)SS1)C1CC1	1.6 µg/mL (≈ 5.12 µM)	3.1 µg/mL (≈ 9.92 µM)	6.3 µg/mL (≈ 20.2 µM)	–

SMILES	MIC (Aspergillus fumigatus [1])	MIC (Cryptococcus neoformans [3])	MIC (Candida albicans [6])	other results
O/N=C/C1=CC=C(/C=N/O)SS1	0.4 µg/mL (≈ 1.98 µM)	0.8 µg/mL (≈ 3.96 µM)	0.1 µg/mL (≈ 0.494 µM)	MIC (Candida albicans [2]): 0.1 µg/mL (≈ 0.494 µM); MIC (Candida tropicalis): 1.6 µg/mL (≈ 7.91 µM); MIC (Candida parapsilosis): 0.2 µg/mL (≈ 0.989 µM); MIC (Candida albicans [4]): 0.2 µg/mL (≈ 0.989 µM); MIC (Trichophyton rubrum): 0.05 µg/mL (≈ 0.247 µM); MIC (Cryptococcus neoformans [5]): 1.6 µg/mL (≈ 7.91 µM); MIC (Pichia kudriavzevii): 6.3 µg/mL (≈ 31.1 µM); MIC (Aspergillus fumigatus [7]): 0.2 µg/mL (≈ 0.989 µM)
CC1(C)OCC(COCC2=CC=C(COCC(O)CO)SS2)O1 (stereo unspecified)	> 100 µg/mL	> 100 µg/mL	> 100 µg/mL	–
OCC1=CC=C(COc2ccc(O)nn2)SS1	> 100 µg/mL	> 100 µg/mL	> 100 µg/mL	–
O=C(OCC1=CC=C(COC(=O)C2CCCC2)SS1)C1CCCC1	> 250 µg/mL	–	> 250 µg/mL	–
O=C(OCC1=CC=C(CO)SS1)c1ccccc1O	0.2 µg/mL (≈ 0.675 µM)	0.2 µg/mL (≈ 0.675 µM)	0.2 µg/mL (≈ 0.675 µM)	–
CO/N=C/C1=CC=C(CO)SS1	6.3 µg/mL (≈ 31 µM)	6.3 µg/mL (≈ 31 µM)	6.3 µg/mL (≈ 31 µM)	–
O=[N+]([O-])c1ccc(OCC2=CC=C(CO)SS2)nc1	0.4 µg/mL (≈ 1.34 µM)	0.1 µg/mL (≈ 0.335 µM)	0.2 µg/mL (≈ 0.67 µM)	–
CC(C)C(=O)OCC1=CC=C(COC(=O)C(C)C)SS1	6.3 µg/mL (≈ 19.9 µM)	12.5 µg/mL (≈ 39.5 µM)	> 100 µg/mL	–
O=C(OCC1=CC=C(COC(=O)c2ccccc2O)SS1)c1ccccc1O	> 250 µg/mL	–	> 250 µg/mL	–
CC1(C)OCC(COCC2=CC=C(CO)SS2)O1 (stereo unspecified)	> 100 µg/mL	> 100 µg/mL	> 100 µg/mL	–
OCC1=CC=C(CSc2nnnn2-c2ccc(O)cc2)SS1	12.5 µg/mL (≈ 35.5 µM)	6.3 µg/mL (≈ 17.9 µM)	25 µg/mL (≈ 70.9 µM)	–
CC1(C)OCC(COCC2=CC=C(COCC3COC(C)(C)O3)SS2)O1 (stereo unspecified)	> 100 µg/mL	> 100 µg/mL	> 100 µg/mL	–
O=C(OCC1=CC=C(COC(=O)c2ccncc2)SS1)c1ccncc1	2 µg/mL (≈ 5.18 µM)	–	2 µg/mL (≈ 5.18 µM)	–
COC(=O)c1cccc(OCC2=CC=C(CO)SS2)c1	25 µg/mL (≈ 80.5 µM)	6.3 µg/mL (≈ 20.3 µM)	3.1 µg/mL (≈ 9.99 µM)	–
O=C(OCC1=CC=C(CO)SS1)C1CCCC1	3.1 µg/mL (≈ 11.4 µM)	–	6.3 µg/mL (≈ 23.1 µM)	–
O=C(NCC1=CC=C(CO)SS1)c1ccccc1O	> 100 µg/mL	100 µg/mL (≈ 339 µM)	> 100 µg/mL	–
OCC1=CC=C(CO)SS1	2 µg/mL (≈ 11.3 µM)	31 µg/mL (≈ 176 µM)	16 µg/mL (≈ 90.8 µM)	–
OCC1=CC=C(COc2ccccc2O)SS1	12.5 µg/mL (≈ 46.6 µM)	25 µg/mL (≈ 93.2 µM)	6.3 µg/mL (≈ 23.5 µM)	–
